56 compounds from PubChem BioAssay AID449755 (Broad Institute, 2010) can be followed below.

Molecules are shown by their SMILES. Inconclusive results are not listed. Activity calls are given as the source filed them.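 The calls were made as follows: active = compounds raising caspase signal whose fitted AC50 is at most ten times the top tested dose; inconclusive = flat fit with 30 to 70% activity, or failed fit; inactive = the rest.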

In this experiment the test system is HMC 1-8 low-A1 cells, caspase-3/7 luminescence, 3 h. Kind of experiment: caspase activation in low-A1 HMC 1-8 cells, dose response, counter-screen for A1 inhibitor project, cell-based, caspase luminescence (AID 449755). In a few lines:
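Test system: low-A1 HMC 1-8 human cancer cell line; Input: 2500 cells/well; Buffer or medium: RPMI-1640 growth medium with 10% FBS; Compound: pin-transferred compound; Times: 3 h compound exposure, 37 °C/5% CO2, 1 h room-temperature detection; Measured by: caspase-3/7 DEVD luminescence; Evaluation: caspase-3/7 activation, marking off-target non-A1 activity.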
A general note: A counterscreen serves to expose hits that act by an unwanted route or on another target.
Turning to `COC(=O)c1ccc2c(c1)C(C)(C)C(/C=C/c1ccccc1O)=[N+]2C`, the concentration at half-maximal activity (AC50) is 8.58 µM.

`CC(=O)OC(C)(C)/C=C/C(=O)[C@](C)(O)C1[C@H](O)C[C@@]2(C)C3CC=C4C(C[C@H](O)C(=O)C4(C)C)[C@]3(C)C(=O)C[C@]12C` (stereo partly specified): the AC50 was > 35 µM (inactive).

`N#CC(C#N)=C1C=CC=CN1/C(=C\c1ccccc1Cl)C(=O)c1ccccc1`: the concentration at half-maximal activity (AC50) is 27.9 µM.

Take `COc1ccccc1CCNC(C)CCc1ccc(O)cc1` (stereo unspecified): the AC50 was > 35 µM (inactive).

For `O=C(N=Nc1c(O)[nH]c2ccc([N+](=O)[O-])cc12)c1cc(-c2ccccc2Cl)nc2ccccc12`, the AC50 was > 35 µM (inactive).

In the case of `O=C(CCl)N=c1sccn1Cc1ccccc1Cl`, the AC50 is > 35 µM (inactive).

With `COc1ccc(C(=O)/C=C/C(=O)N(CC(=O)NC2CCCCC2)Cc2cccs2)c(O)c1`, the concentration at half-maximal activity (AC50) is 5.69 µM.

In the case of `O=C(NC1CCCCC1)c1cccc2c1C(=O)c1ccc(-c3ccc(OC(F)(F)F)cc3)cc1S2(=O)=O`, the AC50 was > 35 µM (inactive).

Consider `CCOc1ccc(NCc2cccn2-c2nnc(N3CCC(C(=O)NCCCN4CC(C)CC(C)C4)CC3)s2)cc1` (stereo unspecified), for which the AC50 was > 35 µM (inactive).

With `C=CC(=O)Nc1ccc(CN2C(=O)N(c3c(Cl)c(OC)cc(OC)c3Cl)Cc3cnc(NCCCCN(CC)CC)nc32)cc1`, the AC50 is > 35 µM (inactive).

On to `COc1ccc(NC(=S)NC(NC(=O)/C=C/c2ccccc2)C(Cl)(Cl)Cl)cc1` (stereo unspecified), for which the AC50 was > 35 µM (inactive).

In the case of `COc1cc(/C=C(/C#N)C(=O)Nc2ccc(Cl)cc2)ccc1Oc1nc(Cl)ncc1F`, the AC50 was > 35 µM (inactive).

`Cc1nn(Cc2ccc(Cl)cc2Cl)c(C)c1NC(=O)Cn1nc([N+](=O)[O-])c(Cl)c1C`: the AC50 was > 35 µM (inactive).

As to `COc1cc(CN2CCN(c3cc(C)ccc3C)CC2)ccc1O`, the AC50 was > 35 µM (inactive).

Regarding `CCN(C(=O)CCN1C(=O)c2ccccc2S1(=O)=O)c1ccccc1`, the AC50 was > 35 µM (inactive).

Turning to `O=C(c1ccc(COc2ccc3ccccc3c2)o1)N1N=C(C(F)F)CC1(O)C(F)F` (stereo unspecified), the AC50 was > 35 µM (inactive).

In the case of `Cc1ccc(Sc2c([N+](=O)[O-])c(=O)n(C)c3ccccc23)cc1`, the AC50 was > 35 µM (inactive).

Turning to `CC1(C)C[C@H](O)[C@]2(CO)[C@H](O)C[C@]3(C)C(=CCC4[C@@]5(C)CC[C@H](O)C(C)(C)C5CC[C@]43C)[C@@H]2C1` (stereo partly specified), the AC50 was > 35 µM (inactive).

Take `CCCCN1C(=O)/C(=C2/Sc3ccccc3N2C)S/C1=N\c1ncn[nH]1`: the AC50 is > 35 µM (inactive).

With `COC(=O)CSc1nc(N)c2c3c(sc2n1)C(c1ccccc1)SC(c1ccccc1)C3` (stereo unspecified), the AC50 was > 35 µM (inactive).

In the case of `Cc1ccc(C)c(S(=O)(=O)NCC(=O)Nc2sc3c(c2C(N)=O)CCC(C)C3)c1` (stereo unspecified), the AC50 is > 35 µM (inactive).

Consider `COc1ccc(-c2cc(=O)oc3c(C)c(OC(=O)c4cccs4)ccc23)cc1`, for which the AC50 is > 35 µM (inactive).

With `Cc1cc(C(=O)CCl)c(C)n1CCc1ccc(Cl)cc1`, the AC50 is > 35 µM (inactive).

As for `COc1ccc(-c2c(C#N)c(N)nc(Sc3ccc(Cl)cc3)c2C#N)cc1`, the AC50 was > 35 µM (inactive).

`CC1=NNC(=O)/C1=C\c1cn(-c2ccccc2)nc1-c1ccccc1`: the AC50 was > 35 µM (inactive).

Take `O=C(COc1ccc(/C=N/NC(=O)c2cc3ccccc3o2)cc1Cl)Nc1ccccc1`: the AC50 was 8.65 µM.

For the compound `CCc1nnc(NC(=O)CSc2nc(-c3ccccc3)cc(-c3ccc(F)cc3)c2C#N)s1`, the AC50 is > 35 µM (inactive).

For `COc1ccc(S(=O)(=O)N2CC(O)CC2C(=O)OCC(=O)Nc2ccc(Cl)cn2)cc1` (stereo unspecified), the AC50 is > 35 µM (inactive).

With `Cc1cccc(C)c1NC(=O)C(Cl)C(=O)c1ccccc1` (stereo unspecified), the AC50 was > 35 µM (inactive).

Consider `CC(C)Cn1c(O)c(/C=C2\C=NN=C2c2ccccc2)sc1=S`, for which the AC50 is > 35 µM (inactive).

Consider `O=C(Cn1c(C(F)(F)F)nc2ccccc21)N=Nc1c(O)[nH]c2ccc(Br)cc12`, for which the AC50 was 32.3 µM.

For the compound `COc1ccccc1-c1cn[nH]c1-c1ccc(OCc2ccccc2)cc1O`, the AC50 is > 35 µM (inactive).

Consider `COc1ccc(NC(=O)c2cccc3c2C(=O)c2ccc(-c4ccc(F)cc4OCc4ccccc4)cc2S3(=O)=O)cc1`, for which the AC50 is > 35 µM (inactive).

Turning to `CN1C2CCC1/C(=C/c1ccccn1)C(=O)/C2=C\c1ccccn1`, the AC50 was > 35 µM (inactive).

Regarding `Cc1cc(C)n(-c2nc(Nc3ccccc3C)nc(-n3nc(C)cc3C)n2)n1`, the AC50 is > 35 µM (inactive).

Take `N#Cc1cccnc1N1CCN(C(=O)c2cccc3c2C(=O)c2ccc(-c4ccc(Cl)c(C(F)(F)F)c4)cc2S3(=O)=O)CC1`: the AC50 was > 35 µM (inactive).

As for `Oc1[nH]c2ccc(Br)cc2c1N=NC(=S)Nc1ccc(F)cc1`, the AC50 is > 35 µM (inactive).

As to `CCc1ccc(NC(=O)c2nc(S(=O)(=O)Cc3ccccc3)ncc2Cl)cc1`, the AC50 was > 35 µM (inactive).

Regarding `CCOC(=O)COc1ccccc1/C=C\[N+](=O)[O-]`, the AC50 is > 35 µM (inactive).

As for `O=C1/C(=C/c2ccc(N3CCOCC3)o2)SC(=Nc2ccccc2)N1CCc1c[nH]c2ccccc12`, the AC50 is > 35 µM (inactive).

For the compound `COc1ccc(Oc2cc(NC(=O)c3nn(C)cc3[N+](=O)[O-])cc([N+](=O)[O-])c2)cc1`, the AC50 was > 35 µM (inactive).

Regarding `Cc1ccc(CS(=O)(=O)c2ncc(Cl)c(C(=O)Nc3nnc(C(C)C)s3)n2)cc1`, the AC50 is > 35 µM (inactive).

On to `CCn1c(SCC(=O)c2ccccc2)nnc1-c1cc2cc(Br)ccc2o1`, for which the AC50 is > 35 µM (inactive).

As for `COc1ccc(-c2ccc3c(c2)S(=O)(=O)c2cccc(C(=O)NCCOc4ccccc4)c2C3=O)cc1OC`, the AC50 was > 35 µM (inactive).

With `CC(C)c1cccc(-c2ccc3c(c2)S(=O)(=O)c2cccc(C(=O)NCc4ccccc4Cl)c2C3=O)c1`, the AC50 is > 35 µM (inactive).

Take `CSC[C@@H]1NC(=S)N(c2ccc(C)cc2)C1=O`: the AC50 was > 35 µM (inactive).

In the case of `CC(C)c1ccc2[nH]c(O)c(N=NC(=O)c3cccc(S(=O)(=O)Nc4ccc(Cl)cc4)c3)c2c1`, the AC50 is > 35 µM (inactive).

Take `Cc1ccc(NC(=S)NC(NC(=O)Cc2cccc3ccccc23)C(Cl)(Cl)Cl)cc1` (stereo unspecified): the half-maximal activity concentration (AC50) was 27 µM.

As for `c1ccc(-c2sc3ccccc3c2-c2ccc(OCCN3CCCC3)cc2)cc1`, the AC50 is > 35 µM (inactive).

Consider `COc1cc(NC(=O)c2ccccc2F)ccc1NC(=O)c1cc2ccccc2o1`, for which the AC50 was > 35 µM (inactive).

With `COc1ccc(C2CC(c3c(O)cc(C)oc3=O)=NCCS2)c(OC)c1` (stereo unspecified), the AC50 was > 35 µM (inactive).

In the case of `CCOC(=O)C1=C(c2ccccc2)O/C(=C(/C#N)C(F)(F)F)S1`, the AC50 was > 35 µM (inactive).

On to `CC(C)N=c1scc(-c2ccco2)n1/N=C/c1ccc(O)c(O)c1`, for which the AC50 was > 35 µM (inactive).

Consider `Cc1nn(-c2ccccc2)c(Cl)c1CN(C(=O)CCl)c1ccc(Cl)cc1`, for which the AC50 is > 35 µM (inactive).

Turning to `COc1ccc(OC[C@@H](O)CNC(=O)c2cccc3c2C(=O)c2ccc(-c4ccc(F)cc4OCc4ccccc4)cc2S3(=O)=O)cc1`, the AC50 is > 35 µM (inactive).

Regarding `Cc1ccc(C(=O)/C=C/C(=O)c2ccc(C)cc2)cc1`, the AC50 was > 35 µM (inactive).

The term AC50 denotes the midpoint of the concentration-response curve, whichever way the signal moves.
